The source made the active and inactive calls. The rule behind the calls is not given here.

Experiment [1] deals with Platelet-derived growth factor receptor (Mus musculus) (UniProt P05622+P26618). Kind of experiment: Inhibition of PDGFR autophosphorylation in mouse Swiss 3T3 fibroblast up to 10 ug/ml by immunoblotting. Summed up: (§1)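 PDGFR autophosphorylation in Swiss 3T3 cells was assayed by a previously described method. IC50 was fitted to a six-concentration curve, with duplicate or triplicate determinations.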
For orientation: In western blotting, separated proteins are transferred to a membrane and probed.

The target of experiment [2] is Receptor-type tyrosine-protein kinase FLT3 (Homo sapiens) (UniProt P36888). Briefly: Inhibition of FLT3 autophosphorylation in human EOL1 cells up to 10 ug/ml by immunoblotting. The format is cell-based.
Experiment [3] addresses Platelet-derived growth factor receptor (Mus musculus, UniProt P05622+P26618). Briefly: Inhibition of PDGFR autophosphorylation in mouse Swiss 3T3 fibroblast by immunoblotting. An outline of the steps:
as §1

The subject of experiment [4] is FLT3 (Homo sapiens). Briefly: Inhibition of FLT3 autophosphorylation in human EOL-1 cells up to 10 ug/ml by immunoblotting.

Receptor-type tyrosine-protein kinase FLT3 (Homo sapiens), sequence (P36888 whole entry): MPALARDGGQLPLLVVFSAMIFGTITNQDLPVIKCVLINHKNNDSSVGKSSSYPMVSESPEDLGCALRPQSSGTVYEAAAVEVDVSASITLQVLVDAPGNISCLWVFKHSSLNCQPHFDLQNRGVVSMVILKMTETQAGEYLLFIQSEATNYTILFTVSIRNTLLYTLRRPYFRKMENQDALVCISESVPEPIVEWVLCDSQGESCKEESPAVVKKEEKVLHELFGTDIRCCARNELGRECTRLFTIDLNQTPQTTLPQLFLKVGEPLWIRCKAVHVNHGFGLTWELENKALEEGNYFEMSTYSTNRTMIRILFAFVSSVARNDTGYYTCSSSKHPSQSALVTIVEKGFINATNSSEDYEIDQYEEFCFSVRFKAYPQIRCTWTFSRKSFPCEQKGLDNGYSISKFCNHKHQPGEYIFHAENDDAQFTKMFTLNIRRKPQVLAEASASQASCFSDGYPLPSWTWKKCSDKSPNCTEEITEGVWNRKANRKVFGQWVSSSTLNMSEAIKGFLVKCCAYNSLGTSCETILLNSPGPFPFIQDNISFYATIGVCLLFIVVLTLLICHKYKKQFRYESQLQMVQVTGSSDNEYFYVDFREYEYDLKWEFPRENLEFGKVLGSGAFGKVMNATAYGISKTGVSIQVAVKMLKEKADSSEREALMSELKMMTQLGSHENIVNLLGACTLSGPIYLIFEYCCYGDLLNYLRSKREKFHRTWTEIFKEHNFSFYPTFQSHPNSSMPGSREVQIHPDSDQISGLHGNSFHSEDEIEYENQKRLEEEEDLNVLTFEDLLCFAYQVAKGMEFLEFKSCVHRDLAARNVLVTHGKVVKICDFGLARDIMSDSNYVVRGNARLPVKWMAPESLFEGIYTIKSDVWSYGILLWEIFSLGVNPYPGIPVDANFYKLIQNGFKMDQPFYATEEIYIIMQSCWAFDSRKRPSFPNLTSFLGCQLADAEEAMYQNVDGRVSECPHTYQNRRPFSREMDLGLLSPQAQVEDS

Turning to `Nc1cccc(Nc2nc(-c3cccnc3)c[nH]2)c1`, the result in experiment [1] and in experiment [2] was inactive. For the compound `Cc1ccc(C(=O)Nc2cccc(Nc3nc(-c4cccnc4)c[nH]3)c2)cc1`, 0.2 µM corresponded to half-maximal inhibition in experiment [3] (IC50). Regarding `Cc1ccc(C(=O)Nc2ccc(C)c(Nc3nc(-c4cccnc4)c[nH]3)c2)cc1`, the result in experiment [4] and in experiment [2] was inactive. In experiment [3], this compound came in with an IC50 of 0.2 µM. As to `COc1cc(C(=O)Nc2ccc(C)c(Nc3nc(-c4cccnc4)c[nH]3)c2)cc(OC)c1OC`, the result in experiment [1] and in experiment [2] was inactive. In experiment [3], this compound yielded an IC50 of over 10 µM.

Regarding `Cc1ccc(NC(=O)c2ccc(Cl)cc2)cc1Nc1nc(-c2cccnc2)c[nH]1`, the outcome in experiment [4] and in experiment [2] was inactive. In experiment [3], this compound had an IC50 of 0.4 µM.

In the case of `Cc1ccc([N+](=O)[O-])cc1Nc1nc(-c2ccncc2)c[nH]1`, the result in experiment [1] and in experiment [2] was inactive. As for `CCCCCCCCCCc1ccc(C(=O)Nc2ccc(C)c(Nc3nc(-c4cccnc4)c[nH]3)c2)cc1`, the result in experiment [1] and in experiment [2] was inactive. The compound further gave an IC50 in experiment [3] of over 10 µM.

The compound `CCc1ccc(NC(=O)c2ccc(C)cc2)cc1Nc1nc(-c2cccnc2)c[nH]1` had a half-inhibitory concentration (IC50) in experiment [3] of 6.5 µM. For `Cc1ccc(N)cc1Nc1nc(-c2ccncc2)c[nH]1`, the outcome in experiment [1] and in experiment [2] was inactive. Turning to `CC(=O)Nc1ccc(C)c(Nc2nc(-c3cccnc3)c[nH]2)c1`, the IC50 in experiment [3] was 5.9 µM. For the compound `CCc1ccc(NC(=O)c2ccccc2)cc1Nc1nc(-c2cccnc2)c[nH]1`, the IC50 in experiment [3] was 4.7 µM.

In turn, `Cc1ccc(NC(=O)c2ccccc2C)cc1Nc1nc(-c2cccnc2)c[nH]1` returned an IC50 in experiment [3] of 0.6 µM. As for `Cc1ccc([N+](=O)[O-])cc1Nc1nc(-c2cccnc2)c[nH]1`, the result in experiment [1] and in experiment [2] was inactive. Turning to `Cc1ccc(N)cc1Nc1nc(-c2cccnc2)c[nH]1`, the result in experiment [1] and in experiment [2] was inactive.

For the compound `CN1CCN(Cc2ccc(C(=O)Nc3cccc(Nc4nc(-c5cccnc5)c[nH]4)c3)cc2)CC1`, inhibition in experiment [3] was half-maximal at 6.5 µM (IC50).

Regarding `Cc1ccc(NC(=O)c2ccc([N+](=O)[O-])cc2)cc1Nc1nc(-c2cccnc2)c[nH]1`, the result in experiment [1] and in experiment [2] was inactive. In experiment [3], this compound had an IC50 of over 30 µM. For `Cc1ccc(NC(=O)c2ccc(CN3CCN(C)CC3)cc2)cc1Nc1nc(-c2ccncc2)c[nH]1`, in experiment [3], the IC50 was over 10 µM. On the same count and under the same terms, the same measure for `Cc1ccc(NC(=O)c2ccccc2)cc1Nc1nccc(-c2cccnc2)n1`: 0.1 µM; for `Cc1ccc(NC(=O)c2ccccc2)cc1Nc1nc(-c2ccccc2)c[nH]1`: 7.1 µM. Consider `Cc1ccc(NC(=O)c2ccc(CN3CCN(C)CC3)cc2)cc1Nc1nc(-c2cccnc2)c[nH]1`, for which the outcome in experiment [1] and in experiment [2] was inactive. This compound had a half-inhibitory concentration (IC50) in experiment [3] of over 10 µM. For the compound `Cc1cccc(C(=O)Nc2ccc(C)c(Nc3nc(-c4cccnc4)c[nH]3)c2)c1`, in experiment [3], inhibition was half-maximal at 2.2 µM (IC50).

Consider `Cc1ccc([N+](=O)[O-])cc1Nc1nc(-c2ccccc2)c[nH]1`, for which the outcome in experiment [1] and in experiment [2] was inactive.

As to `CCc1ccc(NC(=O)c2ccccc2C)cc1Nc1nc(-c2cccnc2)c[nH]1`, the IC50 in experiment [3] turned out to be 1.6 µM. Turning to `CCc1ccc(N)cc1Nc1nc(-c2cccnc2)c[nH]1`, the result in experiment [1] and in experiment [2] was inactive. For `COc1ccc(C(=O)Nc2ccc(C)c(Nc3nc(-c4cccnc4)c[nH]3)c2)cc1`, the outcome in experiment [1] and in experiment [2] was inactive. This compound registered an IC50 in experiment [3] of over 30 µM.

`CC(=O)Nc1ccc(C)c(Nc2nc(-c3ccccc3)c[nH]2)c1`: the IC50 in experiment [3] is over 30 µM. Still for that read-out and setting: the same measure for `Cc1ccc(NC(=O)c2ccccc2)cc1Nc1nc(-c2ccncc2)c[nH]1`: over 10 µM. For `Cc1ccc(NC(=O)c2ccc(N)cc2)cc1Nc1nc(-c2cccnc2)c[nH]1`, the result in experiment [1] and in experiment [2] was inactive. In experiment [3], the IC50 is over 30 µM. `Cc1ccccc1C(=O)Nc1cccc(Nc2nc(-c3cccnc3)c[nH]2)c1` registered a 50% inhibitory concentration (IC50) in experiment [3] of 0.6 µM. In the case of `Cc1ccc(N)cc1Nc1nc(-c2ccccc2)c[nH]1`, the result in experiment [1] and in experiment [2] was inactive. Turning to `O=[N+]([O-])c1cccc(Nc2nc(-c3cccnc3)c[nH]2)c1`, the outcome in experiment [1] and in experiment [2] was inactive.

Regarding `Cc1ccc(NC(=O)c2ccc(CN3CCN(C)CC3)cc2)cc1Nc1nc(-c2ccccc2)c[nH]1`, in experiment [3], the IC50 was over 10 µM.

For the compound `Cc1ccc(NC(=O)c2ccccc2)cc1Nc1nc(-c2cccnc2)c[nH]1`, the result in experiment [4] and in experiment [2] was inactive. In addition, inhibition in experiment [3] was half-maximal at 0.3 µM (IC50). `Cc1cccc(C(=O)Nc2cccc(Nc3nc(-c4cccnc4)c[nH]3)c2)c1` had an IC50 in experiment [3] of 0.3 µM. In the case of `Cc1ccc(NC(=O)c2ccncc2)cc1Nc1nc(-c2cccnc2)c[nH]1`, the result in experiment [4] and in experiment [2] was inactive. The concentration for half-maximal inhibition (IC50) in experiment [3] was found to be 1.8 µM. For `CCc1ccc([N+](=O)[O-])cc1Nc1nc(-c2cccnc2)c[nH]1`, the outcome in experiment [1] and in experiment [2] was inactive. In experiment [3], `Cc1ccc(NC(=O)c2ccc(CN3CCN(C)CC3)cc2)cc1Nc1nccc(-c2cccnc2)n1` [IMATINIB] returned an IC50 of 0.3 µM.

`CC(=O)Nc1ccc(C)c(Nc2nccc(-c3cccnc3)n2)c1` came in with an IC50 in experiment [3] of 50 µM.

`CCc1ccc(NC(=O)c2cccc(C)c2)cc1Nc1nc(-c2cccnc2)c[nH]1` yielded an IC50 in experiment [3] of 0.3 µM.

For orientation: IC50 means the concentration that gives 50% inhibition. The low end stands for greater potency, the high end for weaker potency.

Source of the values: ChEMBL document CHEMBL1140959, “Inhibition of PDGFR tyrosine kinase activity by a series of novel N-(3-(4-(pyridin-3-yl)-1H-imidazol-2-ylamino)phenyl)amides: a SAR study on the bioisosterism of pyrimidine and imidazole” (Eur J Med Chem, 2008).
